# Activity calls are given as the source filed them. No cut-off for these calls is given here.
# Columns and labels:
# [1] = target: Induced myeloid leukemia cell differentiation protein Mcl-1 (Homo sapiens, UniProt Q07820); test: Inhibition of biotinylated Bim peptide (81 to 106 residues) binding to His-tagged human Mcl-1 expressed in Escherichia coli BL21 (DE3) cells preincubated for 1 hr followed by biotinylated Bim peptide addition measured after 2 hrs by ELISA
# Outline: (§1)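 Inhibitor serially diluted (100–0.1 µM) from 10 mM DMSO stock, preincubated 1 h with 200 nM His-tagged protein in PBS (final DMSO 4%), then added 2 h to streptavidin plates holding biotin-Bim (plated at 0.09 mg/mL). Incubations at 4 °C. Detection with HRP anti-His, TMB 30 min, H2SO4 stop, A450. IC50 averaged from three independent experiments, with SD.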
# [2] = target: Apoptosis regulator Bcl-2 (Homo sapiens, UniProt P10415); test: Inhibition of biotinylated Bim peptide (81 to 106 residues) binding to His-tagged human Bcl-2 expressed in Escherichia coli BL21 (DE3) cells preincubated for 1 hr followed by biotinylated Bim peptide addition measured after 2 hrs by ELISA; outline: as §1
# Apoptosis regulator Bcl-2, sequence (P10415 whole entry, the tested form may be a part): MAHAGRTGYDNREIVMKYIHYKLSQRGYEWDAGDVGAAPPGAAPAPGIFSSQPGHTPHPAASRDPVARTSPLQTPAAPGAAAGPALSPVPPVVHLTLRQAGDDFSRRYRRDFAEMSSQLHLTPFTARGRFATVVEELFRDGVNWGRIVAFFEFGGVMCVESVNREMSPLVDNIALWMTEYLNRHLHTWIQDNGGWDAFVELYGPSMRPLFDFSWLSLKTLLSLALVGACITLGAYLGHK
# [3] = target: T1, Protein cereblon/Induced myeloid leukemia cell differentiation protein Mcl-1 (Homo sapiens, UniProt Q07820+Q96SW2); test: Induction of CRBN-mediated Mcl-1 degradation in human HeLa cells assessed as relative abundance at 10 uM after 12 hrs by Western blot analysis (reference value: 1); type: cell-based
# T1 sequence (Q07820 whole entry, looked up): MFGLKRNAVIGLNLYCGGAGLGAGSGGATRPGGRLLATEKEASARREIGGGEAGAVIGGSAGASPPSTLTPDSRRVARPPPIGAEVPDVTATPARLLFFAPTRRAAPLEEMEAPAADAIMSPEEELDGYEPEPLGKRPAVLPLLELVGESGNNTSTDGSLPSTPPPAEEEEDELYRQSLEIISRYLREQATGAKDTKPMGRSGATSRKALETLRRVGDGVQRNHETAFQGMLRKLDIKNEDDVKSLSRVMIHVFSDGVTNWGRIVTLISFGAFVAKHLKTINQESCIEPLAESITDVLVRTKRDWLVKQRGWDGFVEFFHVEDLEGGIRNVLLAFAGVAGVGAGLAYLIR
# T1 sequence (Q96SW2 whole entry, looked up): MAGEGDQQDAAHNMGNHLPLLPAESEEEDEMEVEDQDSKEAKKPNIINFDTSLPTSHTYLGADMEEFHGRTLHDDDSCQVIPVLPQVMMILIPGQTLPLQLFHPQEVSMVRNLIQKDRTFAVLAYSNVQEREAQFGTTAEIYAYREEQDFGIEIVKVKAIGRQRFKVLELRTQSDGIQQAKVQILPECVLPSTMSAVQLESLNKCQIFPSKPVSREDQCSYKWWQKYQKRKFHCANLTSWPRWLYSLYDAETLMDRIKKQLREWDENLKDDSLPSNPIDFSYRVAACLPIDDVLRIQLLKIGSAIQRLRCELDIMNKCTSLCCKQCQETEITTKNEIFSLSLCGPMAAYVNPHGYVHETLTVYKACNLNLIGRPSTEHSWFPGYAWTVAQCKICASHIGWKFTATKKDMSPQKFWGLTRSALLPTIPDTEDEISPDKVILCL
# [4] = target: T1, Protein cereblon/Induced myeloid leukemia cell differentiation protein Mcl-1; test: Induction of CRBN-mediated Mcl-1 degradation in human HeLa cells assessed as relative abundance at 1 uM after 12 hrs by Western blot analysis (reference value: 1); type: cell-based
# [5] = target: T2, Protein cereblon/Apoptosis regulator Bcl-2 (Homo sapiens, UniProt P10415+Q96SW2); test: Induction of CRBN-mediated Bcl-2 degradation in human HeLa cells assessed as relative abundance at 10 uM after 12 hrs by Western blot analysis (reference value: 1); type: cell-based
# T2 sequence (P10415 whole entry, looked up): as the sequence (P10415 whole entry, the tested form may be a part) above
# T2 sequence (Q96SW2 whole entry, looked up): as the sequence (Q96SW2 whole entry, looked up) above
# [6] = target: T2, Protein cereblon/Apoptosis regulator Bcl-2; test: Induction of CRBN-mediated Bcl-2 degradation in human HeLa cells assessed as relative abundance at 1 uM after 12 hrs by Western blot analysis (reference value: 1); type: cell-based
# [7] = target: T1, Protein cereblon/Induced myeloid leukemia cell differentiation protein Mcl-1; test: Induction of CRBN-mediated Mcl-1 degradation in human HeLa cells at 10 uM after 12 hrs by Western blot analysis relative to control; type: cell-based
# [8] = target: T2, Protein cereblon/Apoptosis regulator Bcl-2; test: Induction of CRBN-mediated Bcl-2 degradation in human HeLa cells at 10 uM after 12 hrs by Western blot analysis relative to control; type: cell-based
# [9] = target: T1, Protein cereblon/Induced myeloid leukemia cell differentiation protein Mcl-1; test: Induction of CRBN-mediated Mcl-1 degradation in human HeLa cells assessed as formation of ubiquitin adducts of Mcl-1 at 1 to 10 uM after 12 hrs by Western blot analysis; type: cell-based
# [10] = target: T1, Protein cereblon/Induced myeloid leukemia cell differentiation protein Mcl-1; test: Protac activity at CRBN/Mcl-1 in human HeLa cell lysates assessed as ternary complex formation by Western blot analysis based pull-down assay; type: subcellular; details: Lysate
# Outline: (§2)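 HeLa lysate (25×10^6 cells, 1% Triton X-100 IP buffer), 1 mg total protein, incubated overnight with 1 µg CRBN antibody across a compound concentration gradient. Capture on protein A+G agarose, three Triton washes, boiled in loading buffer. Mcl-1, Bcl-2 and CRBN detected by immunoblotting. n=3 independent samples.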
# [11] = target: T2, Protein cereblon/Apoptosis regulator Bcl-2; test: Protac activity at CRBN/Bcl-2 in human HeLa cell lysates assessed as ternary complex formation by Western blot analysis based pull-down assay; type: subcellular; details: Lysate; outline: as §2
# [12] = tested on: NCI-H23; test: Cytotoxicity against human H23 cells incubated for 24 hrs by CCK8 assay; type: functional, cell-based
# Outline: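 H23 cells seeded at 4 × 10^4 per mL in RPMI with 10% FBS, L-glutamine and pen/strep. Treated 24 h at various concentrations or with DMSO vehicle (0.05%). Viability read by CCK8 and normalized against cell-free background and untreated cultures; mean ± s.e.m., n=3.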
# [13] = target: T1, Protein cereblon/Induced myeloid leukemia cell differentiation protein Mcl-1; test: Induction of CRBN-mediated Mcl-1 degradation in human HeLa cells assessed as Mcl-1 level at 10 uM after 12 hrs by Western blot analysis; type: cell-based
# [14] = target: T2, Protein cereblon/Apoptosis regulator Bcl-2; test: Induction of CRBN-mediated Bcl-2 degradation in human HeLa cells assessed as reduction in Bcl-2 level at 10 uM after 12 hrs by Western blot analysis; type: cell-based
# Induced myeloid leukemia cell differentiation protein Mcl-1, sequence (Q07820 whole entry, the tested form may be a part): as the sequence (Q07820 whole entry, looked up) above
SMILES,IC50 [1],IC50 [2],fold change (FC) [3],fold change (FC) [4],fold change (FC) [5],fold change (FC) [6],Activity [7],Activity [8],Activity [9],Activity [10],Activity [11],Activity [13],Activity [14],Activity [12]
N#CC1=C(NCCC(=O)NCCCCCC(=O)NCCCCCCNc2cccc3c2C(=O)N(C2CCC(=O)NC2=O)C3=O)c2ccc(Sc3ccc(Br)cc3)c3cccc(c23)C1=O (stereo not given),16 µM,11.6 µM,1.5,1.2,1,1.1,< 20%,< 20%,inactive,,,,,
COC(=O)CCNC1=C(C#N)C(=O)c2cccc3c(Sc4ccc(Br)cc4)ccc1c23,3.46 µM,4.52 µM,,,,,,,,,,,,
N#CC1=C(NCCC(=O)NCCCCNc2cccc3c2C(=O)N(C2CCC(=O)NC2=O)C3=O)c2ccc(Sc3ccc(Br)cc3)c3cccc(c23)C1=O (stereo not given),9.95 µM,9.71 µM,0.8,0.9,1,1,< 20%,< 20%,,,,,,
O=C(CCCCC(=O)NCCN1C(=O)c2cccc3c(Sc4ccc(Br)cc4)ccc(c23)C1=O)NCCCCNc1cccc2c1C(=O)N(C1CCC(=O)NC1=O)C2=O (stereo not given),1.51 µM,10 µM,0.9,1,1,1,,,,,,,,
Cc1nn(C)c(COc2ccc(N3CCN(S(=O)(=O)N(C)C)CC3)cc2)c1-c1cccc2c(CCCOc3cccc4ccccc34)c(C(=O)O)n(CCN3CCOCC3)c12,,,,,,,,,,,,,,Active
N#CC1=C(C#N)c2ccc(Sc3ccc(Br)cc3)c3cccc(c23)C1=O,2.03 µM,2.31 µM,1,,1,,inactive,inactive,,,,inactive,inactive,

# Further molecules by falling IC50 [1], results first:
IC50 [1],IC50 [2],fold change (FC) [3],fold change (FC) [4],fold change (FC) [5],fold change (FC) [6],Activity [7],Activity [8],Activity [9],Activity [10],Activity [11],Activity [13],Activity [14],SMILES,Activity [12]
15.1 µM,13.5 µM,0.9,1,0.9,1,,,,,,,,O=C(CCCCCNc1cccc2c1C(=O)N(C1CCC(=O)NC1=O)C2=O)NCCCCCCNC(=O)CCCCC(=O)NCCN1C(=O)c2cccc3c(Sc4ccc(Br)cc4)ccc(c23)C1=O (stereo not given),
10.6 µM,10.5 µM,1,1,1,1,< 20%,< 20%,,,,,,N#CC1=C(NCCC(=O)NCCNc2cccc3c2C(=O)N(C2CCC(=O)NC2=O)C3=O)c2ccc(Sc3ccc(Br)cc3)c3cccc(c23)C1=O (stereo not given),
7.89 µM,15.2 µM,1,1,1,1,,,,,,,,O=C(CCCCC(=O)NCCN1C(=O)c2cccc3c(Sc4ccc(Br)cc4)ccc(c23)C1=O)NCCNc1cccc2c1C(=O)N(C1CCC(=O)NC1=O)C2=O (stereo not given),
7.65 µM,1.94 µM,0.8,0.9,1.1,1,< 20%,< 20%,,inactive,inactive,,,N#CC1=C(NCCC(=O)NCCCCCCNc2cccc3c2C(=O)N(C2CCC(=O)NC2=O)C3=O)c2ccc(Sc3ccc(Br)cc3)c3cccc(c23)C1=O (stereo not given),
5.95 µM,4.78 µM,,,,,,,,,,,,COC(=O)CCCCC(=O)NCCN1C(=O)c2cccc3c(Sc4ccc(Br)cc4)ccc(c23)C1=O,
5.4 µM,7.66 µM,1,1,0.9,0.9,,,,,,,,O=C(CCCCC(=O)NCCN1C(=O)c2cccc3c(Sc4ccc(Br)cc4)ccc(c23)C1=O)NCCCCCCCCNc1cccc2c1C(=O)N(C1CCC(=O)NC1=O)C2=O (stereo not given),
4.45 µM,3.18 µM,1,,1,,inactive,inactive,,,,inactive,inactive,CC(C)(C)c1ccc(C(=O)NCCN2C(=O)c3cccc4c(Sc5ccc(Br)cc5)ccc(c34)C2=O)cc1,Active
2.29 µM,2.24 µM,2.2,1.8,1,1,< 20%,< 20%,inactive,,,,,N#CC1=C(NCCC(=O)NCCOCCOCCNc2cccc3c2C(=O)N(C2CCC(=O)NC2=O)C3=O)c2ccc(Sc3ccc(Br)cc3)c3cccc(c23)C1=O (stereo not given),

# Source: ChEMBL document CHEMBL4321796, “Proteolysis Targeting Chimeras for the Selective Degradation of Mcl-1/Bcl-2 Derived from Nonselective Target Binding Ligands” (J Med Chem, 2019)
